Source: PubChem
Hits are enriched below; roughly 4% of the tested compounds scored in any of these assays.
FAS-TE inh = FAS thioesterase domain inhibitors, primary screen, biochemical, fluorescence intensity, uHTS. 360,000 compounds, 0.67% hits. recombinant FAS-TE, OMFH fluorogenic substrate, fluorescence endpoint. inhibition, % at 15 µM. Fatty acid synthase (Homo sapiens), P49327;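 active = compounds whose normalised, plate-corrected inhibition of enzyme fluorescence in the single-dose primary screen is 50% or more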;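 note: 0% = DMSO with enzyme and 100% = substrate without enzyme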
NR3A LBD binder = binders of NR3A ligand-binding domain, primary screen, biophysical, differential scanning fluorimetry, uHTS. Glutamate receptor ionotropic, NMDA 3A (GRIN3A) ligand-binding domain. NR3A LBD differential scanning fluorimetry, Tm shift; 0% = protein alone, 100% = glycine-bound protein. 340,000 compounds, 2.5% hits. Tm shift relative to glycine control, % at 25 µM;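 active = melting temperature shift of at least 10% of the positive control shift, at one fixed dose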
H9c2 protect = cardioprotection against H2O2-induced cell death, primary screen, uHTS, H9c2 cells, ATPLite luminescence; H9c2 cardiomyocytes, H2O2 injury protection, 2 h; protection from H2O2 cell death, % at 20 µM; 360,000 compounds, 0.63% hits;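 active = compounds giving at least 50% protection of heart cells from peroxide-induced death in the single-dose screen, raw or plate-pattern-corrected value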;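 note: 0% = DMSO wells with peroxide and 100% = DMSO wells without peroxide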
SENP1 inh = human SENP1 catalytic domain inhibitors, primary screen, biochemical, FRET, uHTS | Sentrin-specific protease 1 (Homo sapiens), Q9P0U3 | recombinant SENP1 catalytic domain, CyPet-SUMO1-YPet FRET cleavage | inhibition, % at 10 µM | 360,000 compounds, 0.21% hits | AID 624204, 2012;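 active = inhibition at least 30% at 10 µM, raw YFP signal under a set limit, fluorescence ratio 0.5 to 1.5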;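 note: 0% = enzyme with DMSO and 100% = no enzyme wells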
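Test system: hSENP1 catalytic domain, recombinant; Amount: 20 pM final SENP1 enzyme; Medium: Tris pH 8 buffer plus EDTA, NaCl, BME, BSA, NP40, catalase; Schedule: 50 min enzyme reaction, room temperature, light-protected; Technique: FRET fluorescence in CFP and YFP emission channels; Controls: no-enzyme wells low, DMSO-plus-enzyme wells high control.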
hiPSC survival = enhancers of single-cell hiPSC survival, primary screen, ATPlite luminescence. 100% = ROCK inhibitor wells, 0% = DMSO. survival enhancement, % at 20 µM. 360,000 compounds, 0.044% hits. AID 602274, 2012; in the data active = survival enhancement above about 18%;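 note: cells exposed to compounds for 16 hours before the ATP read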
Arr AP2 block = inhibitors of beta-arrestin/AP2 binding, primary screen, biochemical, GPCR trafficking, flow cytometry; FITC-arrestin peptide / GST-AP2 beads; AP2 beta2 appendage carries R879A mutation; inhibition, % at 10 µM; 340,000 compounds, 0.31% hits; AID 504490, 2011;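 active = inhibition above a set limit, near 3 SD of compounds lacking own fluorescence, cut at about 54% in these data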;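 note: plate controls were DMSO wells for no effect and 5 µM unlabelled arrestin peptide for full effect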
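System: GST-AP2 R879A bound to glutathione beads, E. coli-expressed. Also added: 50 nM FITC-arrestin peptide. Schedule: compound with beads 12 min RT, then probe 1 h RT. Signal: bead flow cytometry, FITC channel. Read-out basis: percent response.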
An asterisk follows results filed as active.

For COc1cc2c(cc1OC)-c1c(OC)c(OC)cc3ccnc(c13)C2=O the results were FAS-TE inh -3, NR3A LBD binder -15, H9c2 protect 43, SENP1 inh 60*, hiPSC survival -1 and Arr AP2 block 5.
`CCC(C(=O)NCc1ccccc1)n1c(-c2cccs2)nc2ccccc21` (stereo not drawn) gave SENP1 inh 2.
`C[C@H](CO)N1C[C@H](C)[C@@H](CN(C)C(=O)Nc2ccccc2)Oc2ncc(-c3ccc(C#N)cc3)cc2C1=O` gave FAS-TE inh -5, H9c2 protect 29, SENP1 inh 2 and hiPSC survival -2.
`CC(=O)c1ccc(-n2c(SCC(=O)c3c[nH]c4ccccc34)nc3ccccc3c2=O)cc1` gave FAS-TE inh 23, NR3A LBD binder 16*, H9c2 protect 13, SENP1 inh -6, hiPSC survival -1 and Arr AP2 block 2.
For Oc1ccccc1C=NNC(=S)NN=Cc1ccccc1O the results were FAS-TE inh 49, NR3A LBD binder 27*, H9c2 protect 19, SENP1 inh -35, hiPSC survival 4 and Arr AP2 block 9.
Screening Cc1ccc(S(=O)(=O)/N=C/c2cc(Br)ccc2O)cc1 returned FAS-TE inh -8, NR3A LBD binder -2, H9c2 protect 54*, SENP1 inh -20, hiPSC survival -1 and Arr AP2 block 3.
Screening O=C(Cc1ccccc1)Nc1ccc(NC(=O)c2ccco2)cc1 returned FAS-TE inh -6, NR3A LBD binder -12, H9c2 protect -9, SENP1 inh 3, hiPSC survival 2 and Arr AP2 block 19.
For Cc1nn(-c2ccccc2)c(-c2ccccc2[N+](=O)[O-])c1CC#N the results were FAS-TE inh -2, H9c2 protect 4, SENP1 inh -1 and hiPSC survival 0.
CC(=O)NNc1nc(-c2ccc(NC(C)=O)cc2)cs1 was read as FAS-TE inh -9, NR3A LBD binder 0, H9c2 protect -4, SENP1 inh 3, hiPSC survival -1 and Arr AP2 block 27.
Screening CCOc1ccccc1NC(=O)c1cc(-c2cc(OC)c(OC)c(OC)c2)nc2ccccc12 returned FAS-TE inh 26, NR3A LBD binder 1, H9c2 protect 44, SENP1 inh 1, hiPSC survival -1 and Arr AP2 block -2.
CCCCNS(=O)(=O)c1ccc(NC(=O)C2CCCO2)cc1 (stereo not drawn) was read as FAS-TE inh -10, NR3A LBD binder 12*, H9c2 protect -8, SENP1 inh 2, hiPSC survival 0 and Arr AP2 block 42.
Cc1c(C(=O)Nc2ccc(F)cc2)oc2ccc(S(=O)(=O)N3CCCC3)cc12 was read as FAS-TE inh -6, NR3A LBD binder -11, H9c2 protect 4, SENP1 inh 3, hiPSC survival 3 and Arr AP2 block 10.
Screening Cn1nc(C(C)(C)C)cc1NC(=O)C1(C)CCN1C(=O)Cc1ccc(-c2ccccc2)cc1 (stereo not drawn) returned FAS-TE inh 22, H9c2 protect -5, SENP1 inh 2 and hiPSC survival -3.
For Cc1ccc(NC(=O)c2cc(-c3cccs3)nc3ccccc23)nc1 the results were FAS-TE inh 22, NR3A LBD binder 0, H9c2 protect 64*, SENP1 inh -12, hiPSC survival 1 and Arr AP2 block 5.
Screening CC1CCCN(Cc2nc3c(c(=O)n(C)c(=O)n3C)n2CCc2ccccc2)C1 (stereo not drawn) returned FAS-TE inh 6, NR3A LBD binder -2, H9c2 protect -2, SENP1 inh -2, hiPSC survival -2 and Arr AP2 block 24.
